Assay results collected from several papers.
XDH: Xanthine dehydrogenase/oxidase (XDH, Bos taurus, UniProt P80457)
SIRT1: NAD-dependent protein deacetylase sirtuin-1 (SIRT1, Homo sapiens, UniProt Q96EB6)
SPHK2: Sphingosine kinase 2 (SPHK2, Homo sapiens, UniProt Q9NRA0)

SMILES	target	assay	conditions	endpoint	value
Oc1ncnc2[nH]ncc12	XDH	enzyme activity, inhibitor, absorbance	50 µg/mL	inhibition	98.7%
CCOC(=O)[C@](CC)(CCCS(=O)(=O)CCOCCOCCNC(=O)OC(C)(C)C)NC(=O)c1ccc(C2CC2)c(Cc2ccc(F)cc2)n1	Cannabinoid receptor 2 (Cnr2, Mus musculus, UniProt P47936)	cAMP, agonist	–	Emax	80%
CCCCCc1cc(=O)c2cc(Cl)cc(Br)c2o1	SIRT1	enzyme activity, inhibitor, fluorescence	200 µM	inhibition	9.8%
N[C@@H]1CON=C1O	Alanine racemase, biosynthetic (alr, Escherichia coli K-12, UniProt P0A6B4)	enzyme activity, inhibitor	–	kinact/KI	8.6 M⁻¹ s⁻¹
C[C@]12CC[C@@H]3c4ccc(O)cc4CC[C@H]3[C@@H]1CC[C@@H]2O	Protein disulfide-isomerase (P4HB, Homo sapiens, UniProt P07237)	thermal stability, DSF	100 µM	ΔTm	1.38 °C
O=Cc1ccc(O)cc1	XDH	enzyme activity, inhibitor, absorbance	100 µg/mL	inhibition	3.2%
CC(=S)NCCCC[C@H](NC(=O)OCc1ccccc1)C(=O)N[C@@H](Cc1c[nH]c2ccccc12)C(=O)N[C@@H](CCCNC(=N)N)C(N)=O	SIRT1	enzyme activity, inhibitor	1 µM	inhibition	64%
O=C(Nc1ccc(CN2CCOCC2)c(C(F)(F)F)c1)c1ccc(C#Cc2cccc3cnccc23)cn1	Oxidized purine nucleoside triphosphate hydrolase (NUDT1, Homo sapiens, UniProt P36639)	enzyme activity, activator	3 µM	activity vs control	140%
CCCCc1ccc(CCc2ccc(-c3noc([C@@H]4CCCN4C(=N)N)n3)cc2C(F)(F)F)cc1	SPHK2	enzyme activity, inhibitor, radiometric	0.3 µM	inhibition	59%
Cn1c(=O)[nH]c(=O)c2c1nc(S)n2CC(O)COc1ccc(Cl)cc1 (centres unmarked)	Legumain (Homo sapiens, UniProt Q99538)	enzyme activity, inhibitor, fluorescence	–	kinact/KI	14800 M⁻¹ s⁻¹
O=C1CC(CCc2c[nH]c3ccccc23)Oc2c(Br)cc(Cl)cc21 (centres unmarked)	SIRT1	enzyme activity, inhibitor, fluorescence	200 µM	inhibition	19%
CC(C)(O)[C@H]1CC[C@H](Nc2ccc3ncc(-c4cccc(C(F)(F)F)c4)n3n2)CC1	Testis-specific serine/threonine-protein kinase 6 (TSSK6, Homo sapiens, UniProt Q9BXA6)	enzyme activity, inhibitor	1 µM	remaining activity	97.7%
[H]/N=C(\N)N1CCC[C@H]1c1nc(-c2ccc(OCC=Cc3cccc(C(F)(F)F)c3)c(C(F)(F)F)c2)no1	SPHK2	enzyme activity, inhibitor, radiometric	0.3 µM	inhibition	56%
FC(F)(F)Oc1cccc(-c2cnc3ccc(-c4ccncc4)nn23)c1	Tau-tubulin kinase 2 (TTBK2, Homo sapiens, UniProt Q6IQ55)	enzyme activity, inhibitor, radiometric	5 µM	activity vs control	105%
